Laboratory results: ChEMBL document CHEMBL2040768, “Synthesis, antimicrobial and cytotoxic activities of sulfone linked bis heterocycles” (Eur J Med Chem, 2012)
Values after ≈ are worked out from the molar mass of the structure shown. Each block holds one compound with its values, some of them ahead of it. Active and inactive are the calls of the source. The rule behind the calls is not given here.

Assays:
Aspergillus niger [1] = test: Antifungal activity against Aspergillus niger at 50 ug/ml after 48 hrs by agar well diffusion method; type: functional; details: read-out: DIZ
Method in brief: (§1)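 Fungal agar well diffusion. Plates swabbed with fungal culture, 6 mm wells filled with DMSO solutions of compound (50 and 100 per well). Ketoconazole positive and DMSO negative controls. Plates incubated 28 °C for 48 h; zone of inhibition diameter (mm) read, average of duplicates.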

Aspergillus niger [2] = test: Antifungal activity against Aspergillus niger at 100 ug/ml after 48 hrs by agar well diffusion method; type: functional; details: read-out: DIZ; method in brief: as §1
Penicillium chrysogenum [3] = test: Antifungal activity against Penicillium chrysogenum at 50 ug/ml after 48 hrs by agar well diffusion method; type: functional; details: read-out: DIZ; method in brief: as §1
Penicillium chrysogenum [4] = test: Antifungal activity against Penicillium chrysogenum at 100 ug/ml after 48 hrs by agar well diffusion method; type: functional; details: read-out: DIZ; method in brief: as §1
Aspergillus niger [5] = test: Antifungal activity against Aspergillus niger after 48 hrs by broth dilution method; type: functional
Method in brief: (§2)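 Fungal MIC by broth dilution. Compounds dissolved in DMSO, added at rising concentrations to fungal culture tubes, incubated 28 °C for 48 h. Tubes read for visible turbidity alongside a solvent control; lowest concentration with no visible growth taken as MIC.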

Penicillium chrysogenum [6] = test: Antifungal activity against Penicillium chrysogenum after 48 hrs by broth dilution method; type: functional; method in brief: as §2
Staphylococcus aureus [7] = test: Antibacterial activity against Staphylococcus aureus at 50 ug/ml after 24 hrs by agar well diffusion method; type: functional; details: read-out: DIZ
Method in brief: (§3)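 Agar well diffusion. Nutrient plates swabbed with 24 h broth culture of the bacterium; 6 mm wells bored and loaded with DMSO solutions of compound (wells at 50 and 100 per well). Chloramphenicol positive control, DMSO negative control. Plates held 37 °C, 24 h; inhibition zone diameter (mm) measured, mean of duplicates.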

Staphylococcus aureus [8] = test: Antibacterial activity against Staphylococcus aureus at 100 ug/ml after 24 hrs by agar well diffusion method; type: functional; details: read-out: DIZ; method in brief: as §3
Bacillus subtilis [9] = test: Antibacterial activity against Bacillus subtilis at 50 ug/ml after 24 hrs by agar well diffusion method; type: functional; details: read-out: DIZ; method in brief: as §3
Bacillus subtilis [10] = test: Antibacterial activity against Bacillus subtilis at 100 ug/ml after 24 hrs by agar well diffusion method; type: functional; details: read-out: DIZ; method in brief: as §3
Pseudomonas aeruginosa [11] = test: Antibacterial activity against Pseudomonas aeruginosa at 50 ug/ml after 24 hrs by agar well diffusion method; type: functional; details: read-out: DIZ; method in brief: as §3
Pseudomonas aeruginosa [12] = test: Antibacterial activity against Pseudomonas aeruginosa at 100 ug/ml after 24 hrs by agar well diffusion method; type: functional; details: read-out: DIZ; method in brief: as §3
Klebsiella pneumoniae [13] = test: Antibacterial activity against Klebsiella pneumoniae at 50 ug/ml after 24 hrs by agar well diffusion method; type: functional; details: read-out: DIZ; method in brief: as §3
Klebsiella pneumoniae [14] = test: Antibacterial activity against Klebsiella pneumoniae at 100 ug/ml after 24 hrs by agar well diffusion method; type: functional; details: read-out: DIZ; method in brief: as §3
A549 [15] = test: Cytotoxicity against human A549 cells after 72 hrs by MTT assay; type: functional, cell-based
Method in brief: (§4)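 A549 lung carcinoma cells, 5 × 10⁴ per well, in DMEM with 10% FBS and antibiotics at 37 °C, 5% CO₂. After 3–4 h attachment, compound added at various concentrations for 72 h. MTT then added for 3 h, formazan dissolved in DMSO, absorbance read at 550 nm. Triplicate wells, three independent experiments; IC50 derived by curve fitting.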

A549 [16] = test: Cytotoxicity against human A549 cells assessed as decrease in viability at 100 to 200 uM after 72 hrs by MTT assay; type: functional, cell-based; method in brief: as §4
A549 [17] = test: Cytotoxicity against human A549 cells assessed as viability at 12.5 uM after 72 hrs by MTT assay; type: functional; details: A549, 72 h, read-out: Activity; method in brief: as §4
Staphylococcus aureus [18] = test: Antibacterial activity against Staphylococcus aureus after 24 hrs by broth dilution method; type: functional
Method in brief: (§5)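 Broth dilution MIC. Test samples in DMSO added at increasing concentrations to tubes of nutrient broth cultures, incubated 37 °C for 24 h. Visible turbidity scored against NB control; solvent and no-sample controls included. MIC = lowest concentration preventing visible growth.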

Bacillus subtilis [19] = test: Antibacterial activity against Bacillus subtilis after 24 hrs by broth dilution method; type: functional; method in brief: as §5
Pseudomonas aeruginosa [20] = test: Antibacterial activity against Pseudomonas aeruginosa after 24 hrs by broth dilution method; type: functional; method in brief: as §5
Klebsiella pneumoniae [21] = test: Antibacterial activity against Klebsiella pneumoniae after 24 hrs by broth dilution method; type: functional; method in brief: as §5
Staphylococcus aureus [22] = test: Bactericidal activity against Staphylococcus aureus after 24 hrs by broth dilution method; type: functional
Bacillus subtilis [23] = test: Bactericidal activity against Bacillus subtilis after 24 hrs by broth dilution method; type: functional
Pseudomonas aeruginosa [24] = test: Bactericidal activity against Pseudomonas aeruginosa after 24 hrs by broth dilution method; type: functional
Klebsiella pneumoniae [25] = test: Bactericidal activity against Klebsiella pneumoniae after 24 hrs by broth dilution method; type: functional
Aspergillus niger [26] = test: Fungicidal activity against Aspergillus niger after 48 hrs by broth dilution method; type: functional
Penicillium chrysogenum [27] = test: Fungicidal activity against Penicillium chrysogenum after 48 hrs by broth dilution method; type: functional
Bacillus subtilis [28] = test: Ratio of MBC to MIC for Bacillus subtilis after 24 hrs; type: functional
Penicillium chrysogenum [29] = test: Ratio of MFC to MIC for Penicillium chrysogenum after 48 hrs; type: functional
A549 [30] = test: Cytotoxicity against human A549 cells up to 0.2 mM after 72 hrs by MTT assay

SMILES: CC(=O)N1CCN(c2ccc(OCC3COC(Cn4ccnc4)(c4ccc(Cl)cc4Cl)O3)cc2)CC1 (stereo unspecified) [KETOCONAZOLE]
zone of inhibition at 50 µg/mL (Aspergillus niger [1]): 33 mm
zone of inhibition at 100 µg/mL (Aspergillus niger [2]): 36 mm
zone of inhibition at 50 µg/mL (Penicillium chrysogenum [3]): 36 mm
zone of inhibition at 100 µg/mL (Penicillium chrysogenum [4]): 38 mm
MIC (Aspergillus niger [5]): 6.25 mg/L (≈ 11.8 µM)
MIC (Penicillium chrysogenum [6]): 12.5 mg/L (≈ 23.5 µM)

SMILES: O=S(=O)(/C=C/S(=O)(=O)c1ccc(Cl)cc1)Cc1nnc(CS(=O)(=O)Nc2ccc(Cl)cc2)o1
zone of inhibition at 50 µg/mL (Staphylococcus aureus [7]): 14 mm
zone of inhibition at 100 µg/mL (Staphylococcus aureus [8]): 17 mm
zone of inhibition at 50 µg/mL (Bacillus subtilis [9]): 15 mm
zone of inhibition at 100 µg/mL (Bacillus subtilis [10]): 17 mm
zone of inhibition at 50 µg/mL (Pseudomonas aeruginosa [11]): 16 mm
zone of inhibition at 100 µg/mL (Pseudomonas aeruginosa [12]): 19 mm
zone of inhibition at 50 µg/mL (Klebsiella pneumoniae [13]): 15 mm
zone of inhibition at 100 µg/mL (Klebsiella pneumoniae [14]): 17 mm
zone of inhibition at 50 µg/mL (Aspergillus niger [1]): 19 mm
zone of inhibition at 100 µg/mL (Aspergillus niger [2]): 22 mm
zone of inhibition at 50 µg/mL (Penicillium chrysogenum [3]): 21 mm
zone of inhibition at 100 µg/mL (Penicillium chrysogenum [4]): 25 mm
Activity (A549 [15]): Dose-dependent effect
IC50 (A549 [15]; A549, 72 h): 31.7 µM
Activity (A549 [16]): Active
viability at 12.5 µM (A549 [17]): > 75%

SMILES: O=C(N[C@H](CO)[C@H](O)c1ccc([N+](=O)[O-])cc1)C(Cl)Cl [CHLORAMPHENICOL]
zone of inhibition at 50 µg/mL (Staphylococcus aureus [7]): 33 mm
zone of inhibition at 100 µg/mL (Staphylococcus aureus [8]): 35 mm
zone of inhibition at 50 µg/mL (Bacillus subtilis [9]): 34 mm
zone of inhibition at 100 µg/mL (Bacillus subtilis [10]): 38 mm
zone of inhibition at 50 µg/mL (Pseudomonas aeruginosa [11]): 27 mm
zone of inhibition at 100 µg/mL (Pseudomonas aeruginosa [12]): 30 mm
zone of inhibition at 50 µg/mL (Klebsiella pneumoniae [13]): 40 mm
zone of inhibition at 100 µg/mL (Klebsiella pneumoniae [14]): 42 mm
MIC (Staphylococcus aureus [18]): 6.25 mg/L (≈ 19.3 µM)
MIC (Bacillus subtilis [19]): 6.25 mg/L (≈ 19.3 µM)
MIC (Pseudomonas aeruginosa [20]): 6.25 mg/L (≈ 19.3 µM)
MIC (Klebsiella pneumoniae [21]): 12.5 mg/L (≈ 38.7 µM)

MIC (Staphylococcus aureus [18]): 12.5 mg/L (≈ 22.1 µM)
MIC (Bacillus subtilis [19]): 12.5 mg/L (≈ 22.1 µM)
MIC (Pseudomonas aeruginosa [20]): 12.5 mg/L (≈ 22.1 µM)
MIC (Klebsiella pneumoniae [21]): 25 mg/L (≈ 44.1 µM)
MIC (Aspergillus niger [5]): 12.5 mg/L (≈ 22.1 µM)
MIC (Penicillium chrysogenum [6]): 25 mg/L (≈ 44.1 µM)
SMILES: Nn1c(CS(=O)(=O)/C=C/S(=O)(=O)c2ccc(Cl)cc2)nnc1CS(=O)(=O)Nc1ccc(Cl)cc1
zone of inhibition at 50 µg/mL (Staphylococcus aureus [7]): 32 mm
zone of inhibition at 100 µg/mL (Staphylococcus aureus [8]): 35 mm
zone of inhibition at 50 µg/mL (Bacillus subtilis [9]): 36 mm
zone of inhibition at 100 µg/mL (Bacillus subtilis [10]): 38 mm
zone of inhibition at 50 µg/mL (Pseudomonas aeruginosa [11]): 31 mm
zone of inhibition at 100 µg/mL (Pseudomonas aeruginosa [12]): 33 mm
zone of inhibition at 50 µg/mL (Klebsiella pneumoniae [13]): 39 mm
zone of inhibition at 100 µg/mL (Klebsiella pneumoniae [14]): 40 mm
zone of inhibition at 50 µg/mL (Aspergillus niger [1]): 32 mm
zone of inhibition at 100 µg/mL (Aspergillus niger [2]): 34 mm
zone of inhibition at 50 µg/mL (Penicillium chrysogenum [3]): 35 mm
zone of inhibition at 100 µg/mL (Penicillium chrysogenum [4]): 38 mm
MBC (Staphylococcus aureus [22]): 50 mg/L (≈ 88.3 µM)
MBC (Bacillus subtilis [23]): 25 mg/L (≈ 44.1 µM)
MBC (Pseudomonas aeruginosa [24]): 50 mg/L (≈ 88.3 µM)
MBC (Klebsiella pneumoniae [25]): 100 mg/L (≈ 177 µM)
MFC (Aspergillus niger [26]): 100 mg/L (≈ 177 µM)
MFC (Penicillium chrysogenum [27]): 50 mg/L (≈ 88.3 µM)
Ratio (Bacillus subtilis [28]): 2
Ratio (Penicillium chrysogenum [29]): 2
Activity (A549 [30]): inactive

MIC (Staphylococcus aureus [18]): 50 mg/L (≈ 82.4 µM)
MIC (Bacillus subtilis [19]): 12.5 mg/L (≈ 20.6 µM)
MIC (Pseudomonas aeruginosa [20]): 25 mg/L (≈ 41.2 µM)
MIC (Klebsiella pneumoniae [21]): 50 mg/L (≈ 82.4 µM)
MIC (Aspergillus niger [5]): 12.5 mg/L (≈ 20.6 µM)
MIC (Penicillium chrysogenum [6]): 25 mg/L (≈ 41.2 µM)
SMILES: Nn1c(CS(=O)(=O)Nc2ccc(Cl)cc2)nnc1CS(=O)(=O)c1c[nH]nc1S(=O)(=O)c1ccc(Cl)cc1
zone of inhibition at 50 µg/mL (Staphylococcus aureus [7]): 31 mm
zone of inhibition at 100 µg/mL (Staphylococcus aureus [8]): 34 mm
zone of inhibition at 50 µg/mL (Bacillus subtilis [9]): 33 mm
zone of inhibition at 100 µg/mL (Bacillus subtilis [10]): 35 mm
zone of inhibition at 50 µg/mL (Pseudomonas aeruginosa [11]): 30 mm
zone of inhibition at 100 µg/mL (Pseudomonas aeruginosa [12]): 32 mm
zone of inhibition at 50 µg/mL (Klebsiella pneumoniae [13]): 37 mm
zone of inhibition at 100 µg/mL (Klebsiella pneumoniae [14]): 39 mm
zone of inhibition at 50 µg/mL (Aspergillus niger [1]): 30 mm
zone of inhibition at 100 µg/mL (Aspergillus niger [2]): 34 mm
zone of inhibition at 50 µg/mL (Penicillium chrysogenum [3]): 33 mm
zone of inhibition at 100 µg/mL (Penicillium chrysogenum [4]): 37 mm
MBC (Staphylococcus aureus [22]): 200 mg/L (≈ 330 µM)
MBC (Bacillus subtilis [23]): 50 mg/L (≈ 82.4 µM)
MBC (Pseudomonas aeruginosa [24]): 100 mg/L (≈ 165 µM)
MBC (Klebsiella pneumoniae [25]): 200 mg/L (≈ 330 µM)
MFC (Aspergillus niger [26]): 50 mg/L (≈ 82.4 µM)
MFC (Penicillium chrysogenum [27]): 100 mg/L (≈ 165 µM)
Activity (A549 [30]): inactive
